# Screening data (PubChem BioAssay)
# This is a sample that favours compounds with a hit; in the whole collection about 3% have one here.
# HNF4A DNA FP = change in binding of human HNF4 alpha to DNA; P41235; HNF4a-FITC DNA binding, fluorescence polarization, 1 h; activity change, % at 10 µM; 360,000 compounds, 0.3% hits; AID 1224865; in the data active means activity change above about 30%, passing the limit was not always enough
# Target sequence (P41235 whole entry, looked up): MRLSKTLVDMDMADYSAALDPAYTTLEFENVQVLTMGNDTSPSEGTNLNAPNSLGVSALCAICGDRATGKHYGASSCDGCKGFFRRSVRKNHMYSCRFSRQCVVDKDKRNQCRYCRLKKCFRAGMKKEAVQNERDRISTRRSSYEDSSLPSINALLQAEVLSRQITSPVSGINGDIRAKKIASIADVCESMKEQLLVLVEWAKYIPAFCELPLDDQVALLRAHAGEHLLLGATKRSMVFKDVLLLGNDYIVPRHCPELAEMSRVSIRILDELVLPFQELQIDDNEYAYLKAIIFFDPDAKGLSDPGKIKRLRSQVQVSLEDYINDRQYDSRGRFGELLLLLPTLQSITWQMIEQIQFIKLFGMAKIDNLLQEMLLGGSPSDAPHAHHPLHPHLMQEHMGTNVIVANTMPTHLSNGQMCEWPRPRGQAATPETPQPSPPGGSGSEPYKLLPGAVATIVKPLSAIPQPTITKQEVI
# Myeloid diff MLP = promotes myeloid progenitor differentiation. 360,000 compounds, 1% hits. AID 624256. calls only at 10 µM. ER-HoxA9 myeloid progenitors, lysozyme-GFP differentiation, flow cytometry;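 active means normalized GFP-positive differentiation at or above the plate's own cutoff, the solvent-only control mean plus 3 SD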;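 further: cells exposed to compound for four days before flow analysis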
# H9c2 protect = modulators protecting cardiomyocytes from myocardial damage | 360,000 compounds, 0.63% hits | H9c2 cardiomyocytes, H2O2 injury protection, ATPLite, 2 h | protection from H2O2 cell death, % at 20 µM;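 active means compounds giving at least 50% protection of heart cells from peroxide-induced death in the single-dose screen, raw or plate-pattern-corrected value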;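 further: 0% = DMSO wells with peroxide and 100% = DMSO wells without peroxide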
# Exocytosis inh = blocks lytic granule exocytosis; TALL-104 LAMP-1 surface exposure, flow cytometry; cells stimulated with thapsigargin and PMA; inhibition, % at 10 µM; 360,000 compounds, 0.66% hits;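 active means inhibition above about 55%, limit read from the data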
# DSG3 Ab inh = inhibitors of pemphigus antibody binding to human desmoglein-3. P32926. DSG3-coupled beads, scFv-anti-DSG3-GFP binding, flow cytometry; stronger effect = lower value. binding (percent of control), % at 10 µM. 310,000 compounds, 0.48% hits;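 active means binding more than 3 SD below its plate's average and above zero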
# SENP1 FRET inh = inhibitors of human SENP1 SUMO protease catalytic domain | Q9P0U3 | recombinant SENP1 catalytic domain, CyPet-SUMO1-YPet FRET cleavage | inhibition, % at 10 µM | 360,000 compounds, 0.21% hits | AID 624204;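 active means inhibition at least 30% at 10 µM, raw YFP signal under a set limit, fluorescence ratio 0.5 to 1.5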;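 further: 0% = enzyme with DMSO and 100% = no enzyme wells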
#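 Test system: hSENP1 catalytic domain, recombinant; Amount: 20 pM final SENP1 enzyme; Medium: Tris pH 8 buffer plus EDTA, NaCl, BME, BSA, NP40, catalase; Schedule: 50 min enzyme reaction, room temperature, light-protected; Technique: FRET fluorescence in CFP and YFP emission channels; Controls: no-enzyme wells low, DMSO-plus-enzyme wells high control.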
# Myeloid diff = compounds promoting myeloid differentiation | shares compounds with Myeloid diff MLP | ER-HoxA9 myeloid progenitors, GFP/Mac1 double-positive flow | calls only | 2,300 compounds, 2% hits | AID 651706;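 active means share of green or green-and-red cells above 9 and 9% in run 1 or 4 and 3% in run 2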
# GFP autofluor = counter-screen for myeloid differentiation promoters: compound fluorescence. 2,300 compounds, 7.4% hits. ER-HoxA9 myeloid progenitors, no estrogen, GFP autofluorescence flow cytometry; vehicle wells 0%, positive control 100%. AID 651707. fluorescence response, % (no concentration beside the values). shares compounds with Myeloid diff MLP;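 active means over 5% cells positive for green fluorescent reporter, or over 2% positive for both it and APC stain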;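 further: range taken on the double positive population between DMSO and positive control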
# The depositor's hits bear a star; i = inactive; . = not tested or not shown; + = active, no number.
SMILES,HNF4A DNA FP,Myeloid diff MLP,H9c2 protect,Exocytosis inh,DSG3 Ab inh,SENP1 FRET inh,Myeloid diff,GFP autofluor
O=P(CN1CCN(c2ccccc2)CC1)(N1CCCCC1)N1CCCCC1,0,+,4,-6,103,1,i,0
CCc1cc2c(cc1-c1csc(C/C(N)=N/O)n1)C(C)(C)CCC2(C)C,0,+,-7,-3,107,-1,i,2
Cc1cc(NC(=O)COC(=O)c2c(C)nn(Cc3ccccc3)c2Cl)no1,-1,i,6,3,103,2,+,0
C[C@]12CCC(=O)C=C1CCC1C2CC[C@@]2(C)C1CC[C@@]2(O)CC#N (stereo not given in full),3,+,12,1,86,-1,i,0
CCOC(=O)C1=C(C)c2ccccc2OC1(C(=O)OCC)c1ccccc1 (stereo not given),-4,i,-5,-5,104,-1,i,0
Cn1c(=O)c2c(nc(N/N=C/c3c(O)n(-c4ccccc4)c(=S)[nH]c3=O)n2C)n(C)c1=O,2,i,3,0,100,-49,.,.
Cc1nn(Cc2ccccc2)c(Cl)c1C(=O)OC(C)C(=O)Nc1ccc(F)cc1Cl (stereo not given),-1,i,-15,2,83,1,i,1
Cc1ccc(-n2c(O)c(C=Nc3ccccc3N)c(=O)[nH]c2=O)cc1C,-2,i,19,-3,103,0,.,.
COP(=O)(OC)C(NS(=O)(=O)c1ccccc1)C(Cl)(Cl)Cl (stereo not given),-3,i,20,5,108,1,.,.
O=c1[nH]c(=S)[nH]c(O)c1N=Nc1ccc2c(c1)OCCO2,48*,+,-14,-4,81,36*,i,0
CCOC(=O)c1c(C)n(COCCO)c2ccc(O)cc12,-1,i,4,2,91,2,i,0
COC(=O)[C@]1(C)C[C@H]1[C@H](NP(=O)(c1ccccc1)c1ccccc1)c1ccccc1,-1,i,8,1,98,2,i,0
CN(c1ccc(O)cc1)c1ccc([N+](=O)[O-])c2nonc12,11,+,2,-32,96,6,i,4
Cc1ccc(N=C(/N=C(\N)N[N+](=O)[O-])Nc2ccc(C)cc2)cc1,3,i,8,-7,107,5,i,1
S=C(NC1CCCCC1)N1CCC(c2cnc[nH]2)CC1,0,i,5,-1,119,1,.,.
CC12CN3CC(C)(CN(C1)C3c1ccco1)C2=O (stereo not given),-3,i,1,0,94,2,.,.
CCOP(=S)(OCC)c1ccc(N(C)C)cc1,1,+,1,0,107,0,i,0
CCC(=NC(C)c1ccccc1)c1c(O)[nH]c(=O)[nH]c1=O (stereo not given),2,+,0,4,118,1,i,1
COC(=O)C1=C(c2cc3ccccc3s2)C[C@@H]2CC[C@H]1N2C(=O)NCC1CC1,-3,i,-16,-5,105,1,i,0
O=c1c2ccccc2nc(/C=C/c2ccc(O)c(O)c2)n1-c1ccccc1,16,i,56*,2,117,-26,i,0
CC(N)Cc1c[nH]c2c1ccc1ccccc12 (stereo not given),3,i,11,-5,95,-3,i,1
CS(=O)(=O)NNP(=O)(NNS(C)(=O)=O)NC(=O)c1ccccc1,-1,i,14,2,105,0,.,.
CCCNC(=O)N1[C@H]2CC[C@@H]1C(C(=O)OC)=C(c1ccc(Cl)c(C(F)(F)F)c1)C2,3,i,-5,5,100,1,i,1
O=c1c2ccccc2nc(/C=C/c2ccc(O)cc2)n1-c1ccccc1O,3,i,2,-2,98,3,.,.
CN(CCOc1ccc(C=C2C(=O)NC(=O)NC2=O)cc1)c1ccccn1,-1,i,9,-3,188,1,i,0
SMILES,HNF4A DNA FP,Myeloid diff MLP,H9c2 protect,Exocytosis inh,DSG3 Ab inh,SENP1 FRET inh,Myeloid diff,GFP autofluor
CN1CCC(c2c[nH]c3ccc(O)cc23)CC1,1,i,-6,6,98,1,.,.
Cc1[nH]n(-c2ccccc2)c(=O)c1C(c1ccc([N+](=O)[O-])cc1)c1c(C)[nH]n(-c2ccccc2)c1=O,1,i,-22,0,97,3,.,.
C[C@]12CCC(=O)C=C1CC[C@@H]1[C@@H]2C(=O)C[C@]2(C)C(=O)CC[C@@H]12,-1,i,7,7,.,-2,.,.
O=c1[nH]c(=S)n(-c2ccc(Br)cc2)c(O)c1C=Nc1ccc(N2CCOCC2)cc1,7,i,-2,-7,104,16,.,.
O=C1CN=C(c2ccc(Br)cc2)c2c(sc3c2CCCC3)N1CCN1CCCCC1,-1,i,-2,4,109,1,.,.
CC1CCCC(C)N1/N=C/c1c[nH]c2ccc(Br)cc12 (stereo not given),2,i,8,6,75,-4,i,2
CN(Cc1ccccc1)Cc1ccccc1OC(=O)N(C)C,-1,i,-3,2,.,1,.,.
CCOP(=O)(OCC)/C(C#N)=C/c1ccc(Br)cc1,0,i,3,16,95,2,.,.
CCN(CC)CCCN=Cc1c(O)n(-c2cccc(C)c2C)c(=O)[nH]c1=O,3,+,-1,0,111,-1,i,0
Fc1ccccc1N1CCN(Cc2ccc3c(c2)OCO3)CC1,-6,i,-1,-1,105,1,i,0
Cc1[nH]c2ccccc2c1CCN,-1,i,1,1,115,-10,.,.
COC(=O)NC(=C(Cl)Cl)P(=O)(c1ccccc1)c1ccccc1,1,+,1,21,98,-2,i,0
Cc1c(C)c2ccc(OCC(=O)N3C[C@H]4C[C@@H](C3)c3cccc(=O)n3C4)c(C)c2oc1=O,-2,i,3,-1,103,2,.,.
COC(=O)C1=C(c2ccc(F)cc2OCc2ccccc2)C[C@@H]2CC[C@H]1N2C(=O)NC1CCN(Cc2ccccc2)CC1,-4,i,4,-2,105,3,.,.
